Data published in ChEMBL document CHEMBL5223070, “Synthesis and optimisation of P3 substituted vinyl sulfone-based inhibitors as anti-trypanosomal agents” (Bioorg Med Chem, 2020).

Experiments:
[1] = test system: Trypanosoma brucei brucei; test: Antitrypanosomal activity against Trypanosoma brucei brucei MIT measured after 6 hrs by Alamar blue cell viability assay; type: functional, organism-based
Summary of the method: (§1)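 Bloodstream-form T. b. brucei MITat1.1 kept in log phase in antibiotic-free HMI-9 with 10% heat-inactivated FBS, 37 °C, 5% CO2. Seeded at 2 × 10⁵ cells/mL with 5 μM–100 pM compound or DMSO alone. Alamar Blue added at 6 h, total incubation 24 h. Absorbance read at 540 and 595 nm. Triplicate. EC50 by four-parameter variable-slope nonlinear regression.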

[2] = test system: Trypanosoma brucei brucei; test: Antitrypanosomal activity against Trypanosoma brucei brucei assessed as reduction in survival; type: functional, organism-based; summary of the method: as §1
HaCaT [3] = test: Growth inhibition of human HaCaT cells assessed as LDH release at 100 uM incubated for 24 hrs by MTT assay; type: toxicity, cell-based
Summary of the method: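 HaCaT keratinocytes in DMEM with 10% fetal calf serum, seeded at 1x10⁵ cells/mL and grown 24 h. After a PBS wash, cells were exposed 24 h to compound at final 100 μM (from 10 mM DMSO stock, diluted in medium). Medium was then assayed for LDH release at 490/680 nm. Normalised to untreated cells and to lysis buffer (maximum release) as % cytotoxicity. Triplicate wells, three independent experiments.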

HaCaT [4] = test: Growth inhibition of human HaCaT cells assessed as reduction in cell viability at above 10 uM incubated for 24 hrs by MTT assay
[5] = Growth inhibition of human HaCaT cells incubated for 24 hrs by MTT assay; type: toxicity, cell-based
Summary of the method: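 HaCaT cells (mycoplasma-tested) in DMEM with 10% fetal calf serum, seeded at 1x10⁵ cells/mL for 24 h, washed with PBS and then exposed to compound for 24 h. Controls were 0.1% v/v Triton X-100 and untreated cells. MTT (0.5 mg/mL) added for 3 h, formazan dissolved in DMSO and read at 590 nm. GI50 from log(inhibitor) vs normalised response. Triplicate wells, repeated on three separate days.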

Row | Compound | EC50 [1] | IC50 [2] | growth inhibition (GI) (HaCaT [3]) | growth inhibition (GI) (HaCaT [4]) | GI50 at 24 h [5]
1 | CC(C)(C)NC(=O)N[C@@H](Cc1ccccc1)C(=O)N[C@H](/C=C/S(=O)(=O)c1ccccc1)CCCCNS(=O)(=O)c1cccc2ccccc12 | > 5000 nM |  |  |  | 
2 | N[C@@H](Cc1ccccc1)C(=O)N[C@H](/C=C/S(=O)(=O)c1ccccc1)CCCCNS(=O)(=O)c1cccc2ccccc12 | 3430 nM |  |  |  | 
3 | Cc1ccc(S(=O)(=O)N[C@@H](Cc2ccccc2)C(=O)N[C@H](/C=C/S(=O)(=O)c2ccccc2)CCCCNS(=O)(=O)c2cccc3ccccc23)cc1 | 990 nM |  |  |  | 
4 | CCCCCCc1cn([C@@H](Cc2ccccc2)C(=O)N[C@H](/C=C/S(=O)(=O)c2ccccc2)CCCCNS(=O)(=O)c2cccc3ccccc23)nn1 | 1050 nM |  |  |  | 
5 | O=C(N[C@H](/C=C/S(=O)(=O)c1ccccc1)CCCCNS(=O)(=O)c1cccc2ccccc12)[C@H](Cc1ccccc1)n1cc(-c2ccccc2)nn1 | 1120 nM |  |  |  | 
6 | [N-]=[N+]=N[C@@H](Cc1ccccc1)C(=O)N[C@H](/C=C/S(=O)(=O)c1ccccc1)CCCCNS(=O)(=O)c1cccc2ccccc12 | > 5000 nM |  |  |  | 
7 | O=C1N[C@@H](CCCCNS(=O)(=O)c2cccc3ccccc23)[C@@H](CS(=O)(=O)c2ccccc2)N[C@H]1Cc1ccccc1 | > 5000 nM |  |  |  | 
8 | CN1CCN(C(=O)N[C@@H](Cc2ccccc2)C(=O)N[C@H](/C=C/S(=O)(=O)c2ccccc2)CCCCNS(=O)(=O)c2cccc3ccccc23)CC1 | 1190 nM | 1180 nM | Not Determined(Insoluble) | Toxic | 28700 nM

These reach a lower EC50 [1]. Values come first.

Row | EC50 [1] | Compound | IC50 [2] | growth inhibition (GI) (HaCaT [3]) | growth inhibition (GI) (HaCaT [4]) | GI50 at 24 h [5]
9 | 240 nM | O=C(N[C@@H](Cc1ccccc1)C(=O)N[C@H](/C=C/S(=O)(=O)c1ccccc1)CCCCNS(=O)(=O)c1cccc2ccccc12)c1ccc(C(F)(F)F)cc1 | 242 nM | Not Determined(Insoluble) | Toxic | 
10 | 900 nM | O=C(N[C@H](/C=C/S(=O)(=O)c1ccccc1)CCCCNS(=O)(=O)c1cccc2ccccc12)[C@H](Cc1ccccc1)NC(=O)N1CCOCC1 |  |  |  | 
11 | 710 nM | O=C(N[C@@H](Cc1ccccc1)C(=O)N[C@H](/C=C/S(=O)(=O)c1ccccc1)CCCCNS(=O)(=O)c1cccc2ccccc12)c1ccncc1 |  |  |  | 
12 | 640 nM | CCCCNC(=O)N[C@@H](Cc1ccccc1)C(=O)N[C@H](/C=C/S(=O)(=O)c1ccccc1)CCCCNS(=O)(=O)c1cccc2ccccc12 |  |  |  | 
13 | 740 nM | O=C(N[C@@H](Cc1ccccc1)C(=O)N[C@H](/C=C/S(=O)(=O)c1ccccc1)CCCCNS(=O)(=O)c1cccc2ccccc12)OCc1ccccc1 |  |  |  | 
14 | 800 nM | O=C(Cc1ccc2c(c1)OCO2)N[C@@H](Cc1ccccc1)C(=O)N[C@H](/C=C/S(=O)(=O)c1ccccc1)CCCCNS(=O)(=O)c1cccc2ccccc12 |  |  |  | 
15 | 390 nM | COc1cc(Br)c(S(=O)(=O)NCCCC[C@@H](/C=C/S(=O)(=O)c2ccccc2)NC(=O)[C@H](Cc2ccccc2)NC(=S)Nc2ccc(C(F)(F)F)cc2)cc1OC | 410 nM | Not Determined(Insoluble) | Toxic | 
16 | 220 nM | O=C(N[C@H](/C=C/S(=O)(=O)c1ccccc1)CCCCNS(=O)(=O)c1cccc2ccccc12)[C@H](Cc1ccccc1)NC(=S)Nc1ccc(C(F)(F)F)cc1 | 220 nM | Not Determined(Insoluble) | Toxic | 
17 | 480 nM | O=C(N[C@H](/C=C/S(=O)(=O)c1ccccc1)CCCCNS(=O)(=O)c1cccc2ccccc12)[C@H](Cc1ccccc1)NC(=S)Nc1ccccc1 |  |  |  | 
18 | 150 nM | O=C(Nc1ccccc1)N[C@@H](Cc1ccccc1)C(=O)N[C@H](/C=C/S(=O)(=O)c1ccccc1)CCCCNS(=O)(=O)c1cccc2ccccc12 | 144 nM | Not Determined(Insoluble) | Toxic | 
